Where “and” joins values, the source holds several entries; their conditions need not be identical. Identical values can stand only once.
Test system: U2OS
Test: Multiplex assay against U2OS
Format: toxicity, cell-based
Conditions: human
Summary of the method: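 On a CQ1 microscope at 37°C and 5% CO2, live cells were imaged after compound addition. They had been stained at seeding with Hoechst33342, BioTracker Green Microtubule Cytoskeleton Dye, MitoTracker Red and Annexin V Alexa Fluor 680. CellPathfinder machine-learning gating assigned cells to Hoechst high-intensity objects or normal cells, normal cells to healthy, pyknosed or fragmented nuclei, and pyknosed cells to mitotic or apoptotic. Tubulin, mitochondrial-mass and membrane-permeability phenotypes are per cents of healthy-nucleus cells.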

[1] = 12 h, 1 µM, compound concentration 1 uM
[2] = 12 h, 10 µM, compound concentration 10 uM
[3] = 24 h, 1 µM, compound concentration 1 uM
[4] = 24 h, 10 µM, compound concentration 10 uM
[5] = 48 h, 1 µM, compound concentration 1 uM
[6] = 48 h, 10 µM, compound concentration 10 uM

For COc1cc(Nc2ncc3c(n2)-c2ccc(Cl)cc2C(c2c(F)cccc2OC)=NC3)ccc1C(=O)O [ALISERTIB], the “Population Apoptotic (%)” value [1] was 63% and 71%, the “Population Fragmented Nuclei (%)” value [1] was 23% and 35% and the “Population Healthy Nuclei (%)” value [1] was 65% and 55%. For the same compound, the “Population Hoechst High Intensity Objects (%)” value [1] was 1% and 4%, the “Population Membrane Permeable-Phenotype (%)” value [1] was 4% and 8% and the “Population Mitochondria Different-Phenotype (%)” value [1] was 3% and 4%. For the same compound, the “Population Mitotic Cells (%)” value [1] was 36% and 28%, the “Population Normal (%)” value [1] was 98% and 95% and the “Population Pyknosed Nuclei (%)” value [1] was 10% and 8%. For the same compound, the “Population Tubulin-Different-Phenotype (%)” value [1] was 3% and 11%, the “Population Apoptotic (%)” value [2] was 79% and 71% and the “Population Fragmented Nuclei (%)” value [2] was 31% and 12%. For the same compound, the “Population Healthy Nuclei (%)” value [2] was 57% and 82%, the “Population Hoechst High Intensity Objects (%)” value [2] was 3% and 2% and the “Population Membrane Permeable-Phenotype (%)” value [2] was 11% and 5%. The “Population Mitochondria Different-Phenotype (%)” value [2] was 5% and 1%, the “Population Mitotic Cells (%)” value [2] was 20% and 28% and the “Population Normal (%)” value [2] was 96% and 97%. The “Population Pyknosed Nuclei (%)” value [2] was 11% and 5%, the “Population Tubulin-Different-Phenotype (%)” value [2] was 4% and 0% and the “Population Apoptotic (%)” value [3] was 78% and 75%. For the same compound, the “Population Fragmented Nuclei (%)” value [3] was 26% and 20%, the “Population Healthy Nuclei (%)” value [3] was 64% and 63% and the “Population Hoechst High Intensity Objects (%)” value [3] was 1% and 2%. The “Population Membrane Permeable-Phenotype (%)” value [3] was 9% and 6%, the “Population Mitochondria Different-Phenotype (%)” value [3] was 4% and 2% and the “Population Mitotic Cells (%)” value [3] was 21% and 25%. For the same compound, the “Population Normal (%)” value [3] was 98% and 97%, the “Population Pyknosed Nuclei (%)” value [3] was 8% and 15% and the “Population Tubulin-Different-Phenotype (%)” value [3] was 5% and 2%. The “Population Apoptotic (%)” value [4] was 84% and 90%, the “Population Fragmented Nuclei (%)” value [4] was 30% and 12% and the “Population Healthy Nuclei (%)” value [4] was 55% and 77%. For the same compound, the “Population Hoechst High Intensity Objects (%)” value [4] was 4%, the “Population Membrane Permeable-Phenotype (%)” value [4] was 13% and 9% and the “Population Mitochondria Different-Phenotype (%)” value [4] was 5% and 4%. The “Population Mitotic Cells (%)” value [4] was 15% and 9%, the “Population Normal (%)” value [4] was 95% and the “Population Pyknosed Nuclei (%)” value [4] was 13% and 9%. For the same compound, the “Population Tubulin-Different-Phenotype (%)” value [4] was 4% and 5%, the “Population Apoptotic (%)” value [5] was 85% and 78% and the “Population Fragmented Nuclei (%)” value [5] was 28% and 29%. For the same compound, the “Population Healthy Nuclei (%)” value [5] was 59% and 53%, the “Population Hoechst High Intensity Objects (%)” value [5] was 3% and the “Population Membrane Permeable-Phenotype (%)” value [5] was 6% and 11%. For the same compound, the “Population Mitochondria Different-Phenotype (%)” value [5] was 5% and 6%, the “Population Mitotic Cells (%)” value [5] was 14% and 21% and the “Population Normal (%)” value [5] was 96%. For the same compound, the “Population Pyknosed Nuclei (%)” value [5] was 12% and 17%, the “Population Tubulin-Different-Phenotype (%)” value [5] was 3% and 4% and the “Population Apoptotic (%)” value [6] was 88%. For the same compound, the “Population Fragmented Nuclei (%)” value [6] was 34% and 16%, the “Population Healthy Nuclei (%)” value [6] was 44% and 70% and the “Population Hoechst High Intensity Objects (%)” value [6] was 9% and 5%. For the same compound, the “Population Membrane Permeable-Phenotype (%)” value [6] was 16% and 7%, the “Population Mitochondria Different-Phenotype (%)” value [6] was 9% and 3% and the “Population Mitotic Cells (%)” value [6] was 11%. The “Population Normal (%)” value [6] was 90% and 94%, the “Population Pyknosed Nuclei (%)” value [6] was 21% and 13% and the “Population Tubulin-Different-Phenotype (%)” value [6] was 9% and 2%.

From ChEMBL document CHEMBL5724801, “EUbOPEN Chemogenomics Library - Multiplex” (2024)
